Screening data (PubChem)
CAL PDZ FP-1: inhibitors of human CAL PDZ peptide binding; 300,000 tested, 0.92% active; inhibition, % at 24.9 µM; AID 602252; purified CAL PDZ, TMR-peptide fluorescence polarization, 1 h; Q9HD26;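 active = mean inhibition of at least 30% with at least half of replicates also reaching 30%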;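 also: 0% = DMSO neutral control and 100% = excess unlabeled competitor peptide PRC23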
CAL PDZ FP-2: human CAL PDZ-peptide interaction inhibition. inhibition, % at 20 µM. 330,000 tested, 0.02% active. AID 504414. purified CAL PDZ, TMR-peptide fluorescence polarization, 1 h;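 active = highest replicate inhibition of at least 40%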;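 also: plate controls were DMSO neutral control wells for no effect and unlabeled competitor peptide control wells for full effect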
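Control set: unlabelled peptide and DMSO controls / Material: purified CerCALP PDZ construct / Timing: 1 h incubation at room temperature before polarization reading / Doses: 20 µM, one dose / Detection: fluorescence polarization (mP)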
GRK2 aptamer HTS: human GRK2 inhibition via aptamer displacement; P25098; bead flow cytometry, FAM-aptamer displacement from GRK2; inhibition of aptamer binding, % at 10 µM; 330,000 tested, 0.59% active;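 active = inhibition of aptamer binding above 40%, roughly 3 SD of noise, on plates passing a quality check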;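 also: median bead fluorescence of bound FAM aptamer so fluorescent compounds give negative values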
DDE Tn6 FP inh: disrupts Tn6 cyclic peptide binding to fibrin D-Dimer-E complex. Fibrin DD(E) TRITC-Tn6 fluorescence polarization displacement. inhibition, % at 8.3 µM. 370,000 tested, 0.21% active;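 active = inhibition above a per-campaign cutoff: mean of compounds within control limits plus 3 SD, cut at about 15% in these data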;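 also: 0% = median of all compound wells on the plate and 100% = blocking peptide control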
ARNT TACC3 PPI: ARNT/TACC3 interaction disruption; Q9Y6A5; AlphaScreen His-ARNT PAS-B/GST-TACC3 binding, luminescence; TACC3 fragment carries E629A point mutation; inhibition, % at 9.99 µM; 390,000 tested, 0.66% active; AID 623870;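 active = mean inhibition of replicates at least 50% and at least half of replicates each reaching 50%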;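 also: 0% = complete ARNT plus TACC3 wells and 100% = ARNT alone without TACC3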
DDE Tn7 FP inh: disrupts Tn7 cyclic peptide binding to fibrin D-Dimer-E complex. P02675. FP displacement of FITC-Tn7 peptide from fibrin DD(E); 0% = median of compound wells per plate. inhibition, % at 8.3 µM. 370,000 tested, 0.13% active. AID 720508;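 active = inhibition above the mean of compounds falling within the control limits plus 3 SD of them, cut at about 14% in these data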;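 also: 0% = plate median of compound wells and 100% = 10 µM Aha-Tn7 peptide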
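Also added: labelled Tn7 tracer, 0.1 µM; Assay system: human fibrin DD(E) protein; Amount: 2 µM fibrin DD(E); Schedule: 10 min compound pre-incubation, 3 h probe incubation at room temperature; Repeats: one replicate per compound; Read-out basis: percent inhibition; Measured by: fluorescence polarization of the labelled Tn7 tracer.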
* marks the source's active call; other numbers are inactive results; . = no result given; + = active, no number. Most compounds without a hit are left out; they make up all but 1.8% or so of the library.

SMILES	CAL PDZ FP-1	CAL PDZ FP-2	GRK2 aptamer HTS	DDE Tn6 FP inh	ARNT TACC3 PPI	DDE Tn7 FP inh
CCOc1ccc(NC(=S)N(Cc2ccc(N(C)C)cc2)Cc2ccco2)cc1	4	.	0	.	17*	.
O=C(CNC(=O)c1cccc([N+](=O)[O-])c1)NC1CCCc2ccccc21 (stereo not drawn)	35*	-1	2	-1	.	-3
O=C1CSC(c2ccccc2[N+](=O)[O-])N1CCc1ccccc1 (stereo not drawn)	70*	0	0	-4	4	0
O=C(Cn1nc(-c2ccccc2)ccc1=O)NCCc1ccc(F)cc1	.	.	.	5	.	4
Cc1ccc(C(=O)N/C(=C/c2ccco2)C(=O)NCCCn2ccnc2)cc1	-2	0	1	-4	49*	0
COc1cc(C=CC(=O)OCC=Cc2ccc3c(c2)OCO3)cc(OC)c1OC	.	1	.	-2	.	3
C[C@@H]1CCCCO[C@H](CN(C)S(=O)(=O)c2ccc(Cl)cc2)[C@@H](C)CN([C@H](C)CO)C(=O)c2cc(NC(=O)Nc3cccc4ccccc34)ccc2O1	.	.	.	.	15	.
CCOC(=O)C1=C(O)/C(=C\c2ccc(O)c(OCC)c2)N=C1C	63*	0	0	1	2	3
CCOC(=O)[C@]12CCCCC/C=C\1N(CCc1ccc(Cl)cc1)C(=O)[C@H]2CC(=O)NCc1ccc(OC)c(OC)c1	.	.	.	1	.	-1
COc1cccc2c1C(=O)c1c(O)c3c(c(O)c1C2=O)C[C@@](O)(C(=O)CO)C[C@@H]3OC1CC(N)C(O)C(C)O1 (stereo partly drawn)	6	12	.	+	6	13
COc1ccc(C2CC(c3ccccc3OC(C)=O)=NN2C(=O)/C=C/c2ccccc2)cc1 (stereo not drawn)	52*	-1	2	-10	8	-2
CN1[C@@H]2c3ccc(/C=C/c4ccccc4)c(=O)n3C[C@@H]2[C@@H](CO)[C@@H]1C(=O)N1CCOCC1	.	.	.	.	7	.
C=Cc1c(C)c2cc3[nH]c(cc4nc(cc5nc(cc1[nH]2)C(C)=C5CCC(=O)O)C(CCC(=O)O)=C4C)c(C)c3C=C	-3	0	6	31*	-26	-1
Cc1ccc(C)c2c1cc(C)c1nnc(SCC(=O)N3CCCc4ccccc43)n12	0	-1	3	2	0	-5
Cc1cccc(NC2=C(NC(=O)c3ccccc3)C(=O)c3ccccc3C2=O)c1	1	1	1	1	39*	1
CCNc1nc(OCCNS(=O)(=O)c2cc(C)ccc2C)nc(N(C)C)n1	-1	-1	0	1	-9	4
CCOc1cccc(/C=N/NC(=O)c2cccnc2)c1O	-4	-2	2	8	56*	7
O=C(CN1C(=O)c2cccnc2Oc2ccc(Cl)cc21)N1CCCCCC1	1	0	1	2	4	-2
O=C(c1ccc2nc[nH]c2c1)N1CCc2ccccc2C1	54*	-1	1	-2	-3	4
O=C(O)c1ccc(Cl)c(S(=O)(=O)N2CCCC2)c1	3	0	0	-1	-4	2
COc1ccc(N(CC(=O)NCc2ccc(C)cc2)S(=O)(=O)c2c(C)[nH]c(=O)[nH]c2=O)cc1	-2	-2	1	-2	1	-1
COc1ccccc1S(=O)(=O)N1CC[C@H]2[C@H](CO)Nc3ccc(Br)cc3[C@H]21	.	.	.	.	5	.
Cc1cc(/C=C\c2ccc3cc(N(C)C)ccc3[n+]2C)c(C)n1-c1ccccc1	-4	1	71*	.	3	.
O=C(CNC(=O)c1ccc2c(c1)OCCO2)N/N=C/c1ccc(Cl)cc1	70*	-2	3	-6	-1	3
O=C(/C=C/c1ccco1)OCC(=O)c1cccc([N+](=O)[O-])c1	-1	-3	3	1	-1	-3
CCn1c(=O)cc(SCC(=O)NCCCN2CCN(c3ccc(F)cc3)CC2)c2ccccc21	.	-3	0	3	-4	-1
COc1ccc(CN2C(=O)c3cccnc3C2=O)cc1S(=O)(=O)NC1CCCCC1	-4	-3	1	2	38	-2
COc1ccc(NC(=O)C(CCCCNC(=O)OC(C)(C)C)NC2(C(=O)NCCc3c[nH]c4ccccc34)CCCCC2)cc1 (stereo not drawn)	.	.	.	-3	.	-8
